Scp-1 inhibitor: Scp-1 phosphatase inhibitors, primary screen, biochemical, colorimetric, uHTS. Carboxy-terminal domain RNA polymerase II polypeptide A small phosphatase 1 (Homo …. Recombinant Scp1, phosphopeptide, malachite green phosphate absorbance. inhibition, % at 20 µM. 340,000 tested, 0.88% active;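 active = inhibition above about 50% at 20 µM, limit read from the data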;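 also: plate controls were DMSO wells with enzyme for no effect and wells lacking enzyme for full effect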
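Times: enzyme reaction 45 min at room temperature, colour 5 min, stabilisation 30 min. Material: SCP-1 catalytic fragment, aa 76-261. Medium: Acidic Tris acetate buffer with magnesium and detergent. Signal: colorimetric free-phosphate detection, absorbance 630 nm. Read-out basis: % inhibition of SCP-1 phosphate liberation. Reagent: Phosphorylated 17-residue peptide substrate.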
LMPTP inh: LMPTP phosphatase inhibitors, primary screen, biochemical, fluorescence intensity, uHTS; Low molecular weight phosphotyrosine protein phosphatase (Homo sapiens), P24666; recombinant LMPTP-A, OMFP fluorogenic substrate; inhibition, % at 20 µM; 360,000 tested, 0.22% active;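 active = compounds that cut the enzyme signal by at least half of the control window in the single-dose screen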;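 also: plate controls were DMSO wells with enzyme plus substrate for no effect and substrate without enzyme for full effect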
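Buffer or medium: Bis-Tris pH 6.0, DTT, detergent; Assay system: LMPTP-A enzyme; Quantity: 0.625 nM enzyme; Detection: endpoint fluorescence intensity; Times: 50 min dark incubation at room temperature; Controls: substrate-only low control, DMSO enzyme-plus-substrate high control; Doses: single 20 µM dose; Read-out: percent inhibition versus substrate-only and uninhibited controls; Reagent: 400 µM OMFP.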
DNMT1 inh: human DNMT1 methyltransferase inhibitors, primary screen, biochemical, molecular beacon, fluorescence, HinP1I cleavage, uHTS; AID 588458, 2011; 360,000 tested, 0.83% active; DNA (cytosine-5)-methyltransferase 1 (Homo sapiens), P26358; inhibition (reported as % activation of signal), % at 10 µM; in the data active = inhibition above about 50%
Rpn11 block: Rpn11 (PSMD14) deubiquitinase inhibitors, primary screen, biochemical, fluorescence polarization, uHTS; 26S proteasome non-ATPase regulatory subunit 14 (Homo sapiens), O00487; human 26S proteasome, Ub4-pepOG fluorescence polarization; 20S core pre-blocked with epoxomicin; inhibition, % at 20 µM; 360,000 tested, 0.59% active;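 active = inhibition at 20 µM, scaled to each plate's controls, above about 33%, limit read from the data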
STEP block: STEP phosphatase inhibitors, primary screen, biochemical, fluorescence intensity, uHTS. Tyrosine-protein phosphatase non-receptor type 5 (Homo sapiens), P54829. recombinant STEP, OMFP fluorogenic substrate. inhibition, % at 20 µM. 360,000 tested, 0.25% active;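 active = inhibition at 20 µM, scaled per plate between control wells, above about 37%, limit read from the data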;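 also: 0% = DMSO with enzyme and substrate and 100% = substrate only without enzyme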
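Also added – OMFP at 25 µM · Test system – STEP tyrosine phosphatase · Technique – FITC-channel fluorescence of OMFP product · Schedule – 20 min at room temperature, dark · Evaluation – control-normalized % inhibition with plate pattern correction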
DNMT1 inh conf: DNMT1 methyltransferase inhibitor retest, confirmation, biochemical, molecular beacon, fluorescence, single concentration; DNMT1 molecular beacon HinP1I cleavage; 2,300 tested, 8% active; inhibition, % at 10 µM; shares compounds with DNMT1 inh;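 active = average inhibition of at least 30% in the single-concentration confirmation test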
DNMT1 interf: shows spectral interference in the DNMT1 beacon assay; DNMT1 molecular beacon spectral interference counterscreen, fluorescence 485/520; activation (fluorescence interference), % at 10 µM; 2,300 tested, 1% active; shares compounds with DNMT1 inh; AID 602387;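 active = activation of at least 30% at 10 µM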;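 also: DNMT1 catalytic domain with a HinP1I cleavage step and a FAM/dabcyl DNA beacon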
* hit, by the source's call; . = no result given. A selection: hits, their analogues and other compounds. The true share with any hit is near 2%.

SMILES | Scp-1 inhibitor | LMPTP inh | DNMT1 inh | Rpn11 block | STEP block | DNMT1 inh conf | DNMT1 interf
CC1Cc2ccccc2N1S(=O)(=O)c1cccc(C(=O)N2CCN(c3ncccn3)CC2)c1 (stereo unspecified) | 9.5 | 1.3 | -4.7 | 0.6 | 3.3 | . | .
COC(=O)c1ccccc1NC(=O)c1cc2ncc(Br)cn2n1 | 39.9 | 5.4 | 67.7* | -5.8 | 6.8 | -0.4 | -4.1
Cn1nc([N+](=O)[O-])c2c(-c3nc4ccccc4s3)c(N)n(C3CCCCC3)c2c1=O | 5.7 | 3.0 | 62.5* | -5.2 | 10.5 | 1.2 | 5.2
Cc1ccccc1OCc1nnc(SCC(=O)NCc2ccco2)n1C | -3.1 | -0.6 | 4.0 | -1.5 | -0.8 | . | .
CCOC(=O)C1(C)Oc2ccccc2C(c2ccc(OC)cc2)=C1C(=O)OC (stereo unspecified) | 3.9 | 0.4 | 12.3 | 2.1 | 5.5 | . | .
Cc1cccc(/C(N)=N/OC(=O)CCCc2ccccc2)c1 | -8.3 | 2.7 | 2.5 | -1.8 | 1.5 | . | .
Cc1ccc(CNC(=O)c2nnn(CC(=O)Nc3cccc(C)c3C)c2N)cc1 | -3.5 | 23.1 | 61.5* | 15.9 | 0.4 | 12.1 | -2.9
COCCNc1nc(Oc2cccc3ccccc23)c2sccc2n1 | . | 2.5 | -8.9 | 0.5 | 2.1 | . | .
O=C(Cc1ccc(Cl)c(Cl)c1)Nc1ccc(S(=O)(=O)Nc2ncccn2)cc1 | -2.3 | 1.1 | -1.4 | 9.0 | -2.6 | . | .
Cc1nc2sccn2c(=O)c1CCN1CCC(=C(c2ccc(F)cc2)c2ccc(F)cc2)CC1 | -3.8 | 6.3 | 59.2* | -5.0 | -0.7 | -0.9 | 1.2
COc1ccc(C(=O)Nc2ccc(NC(=O)c3cccs3)cc2)cc1[N+](=O)[O-] | -2.7 | 0.4 | 44.3 | -4.2 | -2.3 | 0.5 | 1.9
COc1ccc(Cl)cc1NC(=O)c1cccc(-n2cnnn2)c1 | -9.5 | -0.5 | -1.7 | 2.5 | -0.1 | . | .
CCOC(=O)C1=C(C)N=c2s/c(=C\c3ccc(C(=O)O)cc3)c(=O)n2C1c1ccc(F)cc1 (stereo unspecified) | 7.5 | 0.8 | 1.3 | -2.1 | 10.7 | . | .
Cc1cccc(-c2cnc(C(O)c3ccc(Cl)cc3C)[nH]2)c1 (stereo unspecified) | . | 0.8 | 1.5 | 0.7 | -3.5 | . | .
Cc1cc(SCC(=O)N2CCCC2=O)nc2c(C)cccc12 | -4.0 | 1.1 | 80.4* | -3.5 | -0.6 | 2.6 | -0.5
CCOC(=O)c1ccc(CNS(=O)(=O)c2c(C)ccc3nsnc23)o1 | 0.8 | -0.9 | 69.2* | 1.7 | -0.1 | 4.1 | 4.2
CCOC(=O)c1cccc(-n2cccc2/C=C2\NC(=O)N(CC(=O)O)C2=O)c1 | -2.7 | 0.4 | 0.1 | 0.5 | -0.3 | . | .
O=C(Cc1cccs1)N/N=C/C=C/c1ccco1 | 46.4 | 12.3 | 66.2* | -15.1 | 1.3 | 0.3 | -1.9
COc1ccc(NC2=Nc3cccc4cccc2c34)cc1OC | -2.2 | 11.2 | 1.3 | 26.5 | -2.0 | . | .
O=C1NC[C@@H](c2ccccc2)OC(=O)[C@@H](Cc2ccc(F)cc2)C/C=C\C[C@@H]1CC(=O)N(CCO)Cc1ccccc1 | -8.1 | 0.6 | -7.8 | 6.4 | -0.5 | . | .
O=C(CSc1nnnn1-c1ccccc1)Nc1nsc(-c2ccc(Cl)cc2)n1 | 0.3 | 9.3 | 71.3* | 3.4 | 1.7 | -0.5 | -4.1
Cc1cc(C(=O)Nc2ccc3c(c2)CCC3)ccc1[N+](=O)[O-] | -14.9 | 1.9 | 77.7* | 0.3 | 2.5 | 3.3 | 5.3
COc1ccc(NC(=O)N(C)C[C@@H]2OCc3cn(nn3)CCCC(=O)N([C@@H](C)CO)C[C@H]2C)cc1 | . | -1.7 | 62.6* | 6.0 | 3.0 | 3.4 | 2.8
